Data set [1] in a line: Prodrug conversion assessed as doxorubicin formation by HPLC analysis at pH 5 in presence of cathepsin B. It counts as physicochemical. An outline of the steps:
(§1)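 Prodrug stock (1.5 mM) mixed with human liver cathepsin B (0.4 mg/mL, 23.8 U/mg) in 50 mM sodium acetate, 100 mM NaCl, 4 mM EDTA, 8 mM L-cysteine at pH 5.0 or 6.0. Incubated at 37 °C. Aliquots taken at 5–120 min and analysed by gradient C18 RP-HPLC. Control at pH 5.0 omitted the enzyme.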

Data set [2] relates to Plasma. Kind of data set: Stability in human plasma assessed as doxorubicin formation over 6 hrs by HPLC analysis. The format is ADME, cell-free. In short, it runs like this: (§2)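 Prodrug stock (3 mM in 10 mM sodium phosphate, 0.15 M NaCl, pH 7.4) added to EDTA-anticoagulated plasma from healthy volunteers, final 600 μM. Incubated at 37 °C for 0, 0.5, 1, 3 and 6 h. Samples centrifuged; supernatant analysed by C18 RP-HPLC with detection at 495 nm.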

In data set [3] the test system is Hydroxyapatite. Kind of data set: Binding affinity to bone mineral hydroxyapatite at pH 7.4 at 300 uM after 24 hrs by photometric analysis.
The test system of data set [4] is Mus musculus. The data set can be described thus: Toxicity in Balb/c nude mouse assessed as adverse effects at 8 mg/kg, iv of doxorubicin equivalents administered once a week on days 0, 7 and 14 measured after 1 week. It counts as organism-based. Also noted: dose 8 mg/kg, route intravenous. The note with it: in vivo, 168 h. An outline of the steps:
(§3)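 Female Balb/C nude mice, five weeks old, about 20 g, three per group. Prodrug dissolved at 3.4 mM in sterile 10 mM sodium phosphate/sodium chloride buffer, pH 7.4. Given i.v. once weekly for three weeks at 8, 16 or 24 mg/kg doxorubicin equivalents. Behaviour and welfare checked daily, body weight every two days, observation over four weeks.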

Data set [5] concerns Hydroxyapatite. Kind of data set: Binding affinity to bone mineral hydroxyapatite at pH 7.4 at 300 uM after 1 hr by photometric analysis. In short, it runs like this: (§4)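 Compound diluted to 300 μM (checked by absorbance at 495 nm, ε 10650 M⁻¹ cm⁻¹) in 4 mM sodium phosphate, 150 mM NaCl at pH 6.0 or 7.4. Hydroxyapatite (30 equiv) added, stirred at 37 °C. Parallel solution without HA as control. Centrifuged at 0–6 h and 20 h; supernatant A495 read. Mean of three measurements. % bound = (conc without HA − conc with HA)/conc without HA × 100.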

The test system of data set [6] is Hydroxyapatite. Kind of data set: Binding affinity to bone mineral hydroxyapatite at pH 6 at 300 uM after 1 hr by photometric analysis. In short, it runs like this:
as §4

For data set [7], the system named is Mus musculus. Kind of data set: Toxicity in Balb/c nude mouse assessed as mortality at 24 mg/kg, iv of doxorubicin equivalents measured on day 7. It counts as organism-based. Also noted: dose 24 mg/kg, route intravenous. Conditions: in vivo. In short, it runs like this: as §3
Data set [8] can be described thus: […] by HPLC analysis at pH 5 in absence of cathepsin B. It counts as physicochemical. The note with it: buffer.
The test system of data set [9] is Mus musculus. Kind of data set: Toxicity in Balb/c nude mouse assessed as weight loss at 8 mg/kg, iv of doxorubicin equivalents administered once a week on days 0, 7 and 14 measured after 1 week. It counts as organism-based. Also on record: dose 8 mg/kg, route intravenous. Conditions: in vivo, 168 h. In short, it runs like this: as §3
In data set [10] the test system is Hydroxyapatite. Kind of data set: Binding affinity to bone mineral hydroxyapatite at pH 6 at 300 uM up to 24 hrs by photometric analysis. In short, it runs like this:
as §4

A short description of data set [11]: Prodrug conversion assessed as doxorubicin formation after 40 mins by HPLC analysis at pH 6 in presence of cathepsin B. Conditions: pH 6, 40 min. The format is physicochemical. In short, it runs like this:
as §1

Data set [12] can be described thus: Toxicity in iv dosed Balb/c nude mouse administered as doxorubicin equivalents once a week for 3 weeks. Conditions: in vivo. It counts as organism-based. In short, it runs like this:
as §3

Data set [13] has as its system Plasma. Kind of data set: Stability in human plasma assessed as anthracycline derivative formation over 6 hrs by HPLC analysis. It counts as ADME, cell-free. An outline of the steps:
as §2

For the next data set, the species on record is Bos taurus. The data set can be described thus: Binding affinity to bovine bone matrix at pH 7.4 at 300 uM after 4 hrs by spectrophotometric analysis. An outline of the steps:
(§5)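 Cortical bovine backbone bone cut into 6×4×1 mm pieces, washed with water and absolute ethanol, dried. About 50 mg bone stirred at 37 °C with 300 μM prodrug in 4 mM Na₂HPO₄, 150 mM NaCl, pH 6.0 or 7.4. Control without bone. Centrifuged, supernatant A495 read. % bound = (conc without bone − conc with bone)/conc without bone × 100.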

Data set [14] relates to Hydroxyapatite. Kind of data set: Binding affinity to bone mineral hydroxyapatite at pH 7.4 at 300 uM after 5 hrs by photometric analysis. An outline of the steps:
as §4

Data set [15] can be described thus: Half life of the compound by HPLC analysis at pH 5 in presence of cathepsin B. It counts as physicochemical. An outline of the steps: as §1
Data set [16] can be described thus: Prodrug conversion assessed as doxorubicin formation after 120 mins by HPLC analysis at pH 5 in presence of cathepsin B. It counts as physicochemical. Conditions: pH 5, 2 h. In short, it runs like this:
as §1

Data set [17] concerns Mus musculus. The data set can be described thus: Toxicity in Balb/c nude mouse assessed as mortality at 16 mg/kg, iv of doxorubicin equivalents measured on day 7. The note with it: in vivo. Also on record: dose 16 mg/kg, route intravenous. It counts as organism-based. In short, it runs like this:
as §3

A short description of data set [18]: Binding affinity to bovine bone matrix at pH 6 at 300 uM after 4 hrs by spectrophotometric analysis. The format is ADME, Bos taurus. Conditions: cattle, pH 6, 4 h. In short, it runs like this: as §5
Data set [19] has as its system Mus musculus. The data set can be described thus: Toxicity in Balb/c nude mouse assessed as mortality at 24 mg/kg, iv of doxorubicin equivalents administered once a week on days 7, 14 and 21 measured 13 days post-last dose. The format is organism-based. Also on record: dose 24 mg/kg, route intravenous. Conditions: in vivo, 312 h. In short, it runs like this: as §3

Data set [20] deals with Mus musculus. The data set can be described thus: Toxicity in Balb/c nude mouse assessed as anemia at 24 mg/kg, iv of doxorubicin equivalents administered once a week on days 7, 14 and 21 measured 13 days post-last dose. Conditions: in vivo, 312 h. Also on record: dose 24 mg/kg, route intravenous. The format is organism-based. In short, it runs like this: as §3
The test system of data set [21] is Mus musculus. Kind of data set: Toxicity in Balb/c nude mouse assessed as change in body weight at 24 mg/kg, iv of doxorubicin equivalents administered once a week on days 7, 14 and 21. The format is organism-based. Also noted: dose 24 mg/kg, route intravenous. Conditions: in vivo. In short, it runs like this: as §3
The nature of data set [22]: Prodrug conversion assessed as doxorubicin formation at pH 5.5 at 600 uM by HPLC analysis. The format is physicochemical. Conditions: pH 5.5, 600 µM; TDE = time-dependent effect. An outline of the steps:
(§6)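 Prodrug at a final 2.4 mM in 4 mM sodium phosphate, 150 mM NaCl (pH 7.4), brought to pH 5.5 with 50 mM sodium acetate (pH 4.5). Held at room temperature; samples diluted to 600 μM and analysed by isocratic C18 HPLC (30% CH₃CN/10 mM phosphate pH 7.8) at 5–300 min.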

Data set [23] relates to Mus musculus. Kind of data set: Toxicity in Balb/c nude mouse assessed as adverse effects at 16 mg/kg, iv of doxorubicin equivalents administered once a week on days 7, 14 and 21. Also noted: dose 16 mg/kg, route intravenous. It counts as organism-based. The note with it: in vivo. An outline of the steps:
as §3

A short description of data set [24]: Half life of the compound at pH 5.5 at 600 uM by HPLC analysis. The format is physicochemical. An outline of the steps: as §6
Data set [25] deals with Mus musculus. Kind of data set: Toxicity in Balb/c nude mouse assessed as adverse effects at 24 mg/kg, iv of doxorubicin equivalents administered once a week on days 7, 14 and 21. It counts as organism-based. Also on record: dose 24 mg/kg, route intravenous. Conditions: in vivo. In short, it runs like this: as §3
The test system of data set [26] is Hydroxyapatite. The data set can be described thus: Binding affinity to bone mineral hydroxyapatite at pH 6 at 300 uM by photometric analysis. An outline of the steps: (§7)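 Test compound at 300 μM in 4 mM sodium phosphate with 150 mM NaCl, at pH 6.0 or pH 7.4, concentration checked by absorbance at 495 nm. Hydroxyapatite powder (30 equiv) added, stirred, incubated at 37 °C, with a matching sample without hydroxyapatite as control. Centrifuged at 0–6 h and 20 h. Supernatant A495 read (ε 10650 M⁻¹ cm⁻¹). % bound = (no-HA − HA conc)/no-HA conc × 100. Mean of three measurements.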

In data set [27] the test system is Hydroxyapatite. Kind of data set: Binding affinity to bone mineral hydroxyapatite at pH 7.4 at 300 uM by photometric analysis. In short, it runs like this: as §7

Calls of active or inactive are those of the source. The calls are words filed in the database; no cut-off is given here.

In the case of `COc1cccc2c1C(=O)c1c(O)c3c(c(O)c1C2=O)C[C@@](O)(C(=O)CO)C[C@@H]3O[C@H]1C[C@H](NC(=O)OCc2ccc(NC(=O)[C@H](CCCCN)NC(=O)[C@H](Cc3ccccc3)NC(=O)CCCCCN3C(=O)CC(SCCCSCC(P(=O)([O-])[O-])P(=O)([O-])[O-])C3=O)cc2)[C@H](O)[C@H](C)O1.O=C(O)C(F)(F)F.[Na+].[Na+].[Na+].[Na+]` (some centres not stated), in data set [1], the Drug metabolism result is “Active”.

Consider `COc1cccc2c1C(=O)c1c(O)c3c(c(O)c1C2=O)C[C@@](O)(C(=O)CO)C[C@@H]3O[C@H]1C[C@H](NC(=O)OCc2ccc(NC(=O)[C@H](C)NC(=O)[C@@H](NC(=O)CCCCCN3C(=O)CC(SCCCSCC(P(=O)(O)O)P(=O)(O)O)C3=O)C(C)C)cc2)[C@H](O)[C@H](C)O1.N.N.N.N` (some centres not stated), for which the Stability entry (with Plasma [2]; in data set [8]; with Plasma [13]) was “Stable” throughout. For the same molecule, the Activity with Hydroxyapatite [3] is 100%; with Mus musculus [4], “Non-toxic”; in the data set with Hydroxyapatite [5], 50%; in the data set on Hydroxyapatite [6], 65%; with Mus musculus [7], “Toxic”; in the data set on Mus musculus [9], “Non-toxic”. Also, the Activity in the data set with Hydroxyapatite [10] was 90%; in the data set filed under Bos taurus, 50%; with Hydroxyapatite [14] it was 90%; in the data set with Mus musculus [17], “Toxic”; in data set [18], 80%. In addition, the Drug metabolism result in data set [11], in [1] and in data set [16] was “Active” throughout. The MTD at 504 h in [12] was found to be 8 mg/kg. In [15], the half-life was 0.75 h.

With `COc1cccc2c1C(=O)c1c(O)c3c(c(O)c1C2=O)C[C@@](O)(/C(CO)=N/NC(=O)CCCCCN1C(=O)CC(SCCCSCC(P(=O)(O)O)P(=O)(O)O)C1=O)C[C@@H]3O[C@H]1C[C@H](N)[C@H](O)[C@H](C)O1.Cl.N.N.N.N` (some centres not stated), the Drug metabolism entry is on record as “Active” in the data set with Plasma [2], “tde” in data set [22] and “Active” with Plasma [13]. The Activity result was “Non-toxic” in the data set on Mus musculus [4]; 50% in the data set on Hydroxyapatite [5]; “Toxic” in the data set on Mus musculus [19]; “Toxic” in the data set on Mus musculus [20]; 65% with Hydroxyapatite [6]; “Non-toxic” in the data set on Mus musculus [21]. For the same molecule, the Activity entry in the data set on Mus musculus [9] is “Non-toxic”; with Mus musculus [23] it was “Non-toxic”; in the data set listed under Bos taurus, 50%; with Hydroxyapatite [14], 80%; in the data set with Mus musculus [25], “Non-toxic”; in data set [18] it was 80%. Also, the MTD at 504 h in [12] stood at 24 mg/kg. Further, in [24], the half-life at 600 µM was 2.5 h.

With `COc1cccc2c1C(=O)c1c(O)c3c(c(O)c1C2=O)C[C@@](O)(C(=O)CO)C[C@@H]3O[C@H]1C[C@H](N)[C@H](O)[C@H](C)O1` [DOXORUBICIN], the result in the data set with Hydroxyapatite [26], in the data set on Hydroxyapatite [27] and in the data set listed under Bos taurus was inactive. In addition, the MTD at 504 h in [12] worked out at 8 mg/kg. The Activity entry in [18] was “Not Active”.

Source of the values: ChEMBL document CHEMBL2169817, “Development of novel bisphosphonate prodrugs of doxorubicin for targeting bone metastases that are cleaved pH dependently or by cathepsin B: synthesis, cleavage properties, and binding properties to hydroxyapatite as well as bone matrix” (J Med Chem, 2012).
